This passage reports No. of survivors, MFC and MIC results from ChEMBL document CHEMBL1124711, “Design and synthesis of 14 alpha-methyl-15-aza-D-homosterols as novel antimycotics” (1990).

In brackets after ≈: the same amount, converted by molar mass. Some results are limits rather than exact numbers.

The test system of test [1] is Mus musculus. The test can be described thus: The number of survivors/total infected at day 14 was determined after (ip) administration of 2 mg/kg in Candida albicans infected mice; 4/10. Type of test: functional.
Test [2] has as its system Candida albicans. The test can be described thus: Minimum fungicidal concentration was determined against Candida albicans 3153A strain. Type of test: functional. The method in brief: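 Fungicidal endpoint: lowest drug concentration whose subcultures were negative or grew fewer than three colonies.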
Test [3] has as its system Candida albicans. In words: Minimum inhibitory concentration was determined against Candida albicans 3153A strain. Type of test: functional.
The subject of test [4] is Mus musculus. The test can be described thus: The number of survivors/total infected at day 14 was determined after (ip) administration of 2 mg/kg in Candida albicans infected mice; 6/10. Format: functional.
Test [5] relates to Mus musculus. In words: The number of survivors/total infected at day 14 was determined after (ip) administration of 1 mg/kg in Candida albicans infected mice; 10/10.
Where [6] appears, read: Candida albicans, read-out: MFC.
The mark [7] stands for this setting: Candida albicans, read-out: MIC.

As a reminder, the MFC is the lowest tested concentration that kills the fungus rather than only halting it. Usually MIC stands for the lowest concentration that inhibits growth of the organism. Turning to `CC(C)CCC[C@@H](C)C1CCN[C@@]2(C)C3=C(CC[C@]12C)[C@@]1(C)CC[C@H](O)CC1CC3` (stereo partly drawn), the No. of survivors in the test with Mus musculus [1] was found to be 4. The MFC against Candida albicans [2] and in the test with Candida albicans [2] (setting [6]) was 6.3 µg/mL (≈ 15.2 µM) throughout. The MIC with Candida albicans [3] and in the test on Candida albicans [3] (setting [7]) was 3.1 µg/mL (≈ 7.46 µM) each time.
On to `CC(C)[C@@H](C)/C=C/[C@@H](C)C1CCN[C@@]2(C)C3=CCC4C(C)(C)[C@@H](O)CC[C@]4(C)C3CC[C@]12C` (stereo partly drawn), for which the MFC with Candida albicans [2] and with Candida albicans [2] (setting [6]) was 6.3 µg/mL (≈ 13.8 µM) in each case. In addition, the MIC against Candida albicans [3] and in the test with Candida albicans [3] (setting [7]) was 1.6 µg/mL (≈ 3.51 µM) each time.
Consider `CC(C)CCC[C@@H](C)C1CC(=O)N[C@@]2(C)C3=CCC4C[C@@H](O)CC[C@]4(C)C3CC[C@]12C` (stereo partly drawn), for which the MIC in the test with Candida albicans [3] (setting [7]) is over 100 µg/mL.
For the compound `CC(C)[C@@H](C)/C=C/[C@@H](C)C1CCN[C@@]2(C)C3=CCC4C[C@@H](O)CC[C@]4(C)C3CC[C@]12C` (stereo partly drawn), the MFC with Candida albicans [2] and in the test on Candida albicans [2] (setting [6]) was 6.3 µg/mL (≈ 14.7 µM) throughout. Moreover, the MIC against Candida albicans [3] and in the test on Candida albicans [3] (setting [7]) was 0.8 µg/mL (≈ 1.87 µM) throughout.
On to `CC(C)CCC[C@@H](C)C1CCN[C@@]2(C)C3=CCC4C[C@@H](O)CC[C@]4(C)C3CC[C@]12C` (stereo partly drawn), for which the No. of survivors in the test on Mus musculus [4] amounted to 6. Further, the MFC against Candida albicans [2] and in the test on Candida albicans [2] (setting [6]) was 6.3 µg/mL (≈ 15.2 µM) throughout. In addition, the minimum inhibitory concentration (MIC) in the test with Candida albicans [3] and in the test on Candida albicans [3] (setting [7]) was 1.6 µg/mL (≈ 3.85 µM) in each case.
With `CC(C)CCC[C@@H](C)C1CCN[C@@]2(C)C3=CCC4C(C)(C)[C@@H](O)CC[C@]4(C)C3CC[C@]12C` (stereo partly drawn), the MFC in the test on Candida albicans [2] and in the test with Candida albicans [2] (setting [6]) was 3.1 µg/mL (≈ 6.99 µM) throughout. In addition, the minimum inhibitory concentration (MIC) in the test with Candida albicans [3] and in the test with Candida albicans [3] (setting [7]) was 1.6 µg/mL (≈ 3.61 µM) throughout.
As to `C[C@@H]1[C@H](O)[C@@H](C)/C=C/C=C/C=C/C=C/C=C/C=C/C=C/[C@H](O[C@@H]2O[C@H](C)[C@@H](O)[C@H](N)[C@@H]2O)C[C@@H]2O[C@](O)(C[C@@H](O)C[C@@H](O)[C@H](O)CC[C@@H](O)C[C@@H](O)CC(=O)O[C@H]1C)C[C@H](O)[C@H]2C(=O)O` [AMPHOTERICIN B], in the test on Mus musculus [5], the No. of survivors was 10. The MIC in the test on Candida albicans [3] and in the test with Candida albicans [3] (setting [7]) was 0.16 µg/mL (≈ 0.173 µM) throughout.
Regarding `OC(Cn1cncn1)(Cn1cncn1)c1ccc(F)cc1F` [FLUCONAZOLE], the MIC with Candida albicans [3] and in the test with Candida albicans [3] (setting [7]) was 0.8 µg/mL (≈ 2.61 µM) throughout.
